Published values gathered from unrelated publications.
Each line is one published result; the experiments were not run side by side.
Organism: Leishmania donovani
Effect on: parasite growth

SMILES	assay	system	conditions	endpoint	result
C[C@@H]1[C@H](O)[C@@H](C)/C=C/C=C/C=C/C=C/C=C/C=C/C=C/[C@H](O[C@@H]2O[C@H](C)[C@@H](O)[C@H](N)[C@@H]2O)C[C@@H]2O[C@](O)(C[C@@H](O)C[C@@H](O)[C@H](O)CC[C@@H](O)C[C@@H](O)CC(=O)O[C@H]1C)C[C@H](O)[C@H]2C(=O)O	MTT	–	48 h, amastigote	IC90	1800 nM
C[C@@H]1[C@H](O)[C@@H](C)/C=C/C=C/C=C/C=C/C=C/C=C/C=C/[C@H](O[C@@H]2O[C@H](C)[C@@H](O)[C@H](N)[C@@H]2O)C[C@@H]2O[C@](O)(C[C@@H](O)C[C@@H](O)[C@H](O)CC[C@@H](O)C[C@@H](O)CC(=O)O[C@H]1C)C[C@H](O)[C@H]2C(=O)O	–	–	promastigote	IC50	135 nM
c1ccc(CNc2nc(-c3ccccn3)nc3ccccc23)cc1	imaging	THP-1	intracellular, amastigote	IC50	1100 nM
COc1cc(NC(C)CCCNC(=S)NCCCC(C)Nc2cc(OC)cc3ccc(C(C)(C)C)nc23)c2nc(C(C)(C)C)ccc2c1.Cl.Cl (stereo not drawn)	resazurin	–	promastigote	IC90	20 to 31 µg/mL
COc1ccccc1-c1n[nH]c2nc(NC3CCN(C(=O)Cc4ccc(OCCOCCN)cc4)CC3)ncc12	–	THP-1	intracellular, amastigote	EC50	26.7 µM
COc1cc(NC(C)CCCNC(=S)NCCCC(C)Nc2cc(OC)cc3cccnc23)c2ncccc2c1.Cl.Cl (stereo not drawn)	resazurin	–	promastigote	IC90	20 to 31 µg/mL
Fc1cccc(Nc2nc(-c3ccccn3)nc3ccccc23)c1	imaging	THP-1	intracellular, amastigote	IC50	790 nM
COc1ccccc1-c1n[nH]c2nc(NC3CCN(C(=O)Cc4ccc(OCCOCCNC(=O)OC(C)(C)C)cc4)CC3)ncc12	–	THP-1	intracellular, amastigote	EC50	4.51 µM
CCCCCCCCCCCCCCCCOP(=O)([O-])OCC[N+](C)(C)C	resazurin	–	50 µM, 72 h, promastigote	inhibition	100%
N=C(N)c1ccc(OCCCCCOc2ccc(C(=N)N)cc2)cc1	resazurin	–	72 h, promastigote	IC90	8.77 µg/mL
COc1ccccc1-c1n[nH]c2nc(N[C@H]3CC[C@H](NS(=O)(=O)CCCOCCOCCN)CC3)ncc12	–	–	amastigote	EC50	4.21 µM
CCCCCCCC/C=C\CCCCCCCCCCCCOP(=O)([O-])OCC[N+](C)(C)C	resazurin	–	25 µM, 72 h, promastigote	inhibition	106%
